This passage reports inhibition and Activity results from ChEMBL document CHEMBL2331229, “Extracellular signal-regulated kinases (ERK) inhibitors from Aristolochia yunnanensis” (J Nat Prod, 2013).

Calls of active or inactive are those of the source. The calls are words filed in the database; no cut-off is given here.

Assay [1] deals with T1, Mitogen-activated protein kinase; ERK1/ERK2 (Homo sapiens) (UniProt P27361+P28482). As to the kind of experiment: Inhibition of ERK1/2 phosphorylation in human HeLa cells at 20 uM after 3 hrs by Western blotting analysis. It is filed as cell-based. An outline of the steps:
(§1)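 HeLa cells exposed to 20 μM compound for 3 h. Lysed in Tris pH 7.4/NaCl/NP-40/deoxycholate/SDS buffer with protease and phosphatase inhibitors, protein by BCA. Then 20 μg protein on 8–10% SDS-PAGE, transferred to nitrocellulose and blocked with 5% milk. Primary antibodies overnight at 4 °C, detection by chemiluminescence. Phospho-ERK1/2, -JNK and -p38 quantified by densitometry (n = 3, ANOVA).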

For assay [2], the target named is MAP kinase p38 (Homo sapiens) (UniProt O15264+Q15759+Q16539+P53778). As to the kind of experiment: Inhibition of p38 phosphorylation in human HeLa cells at 20 uM after 3 hrs by Western blotting analysis. Type of assay: cell-based. The essentials: as §1
(In general: Immunoblotting shows a protein as a band on a membrane.)

Assay [3] concerns the target c-Jun N-terminal kinase, JNK (Homo sapiens) (UniProt P45983+P53779+P45984). Description: Inhibition of JNK phosphorylation in human HeLa cells at 20 uM after 3 hrs by Western blotting analysis. It is filed as cell-based. The essentials: as §1
A further assay has as its system HeLa. As to the kind of experiment: Cytotoxicity against human HeLa cells assessed as decrease in cell viability at 50 uM after 48 hrs by WST-8-based colorimetric assay. Type of assay: functional. The essentials:
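HeLa cells in 96-well plates given 50 μM compound for 48 h. Viability read with CCK-8: phenol red-free DMEM containing 10% WST-8 added, 1 h at 37 °C, then OD at 450 nm. Computed from the mean of three wells (n = 3, ANOVA).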
For orientation: Formazan colour is commonly taken as a measure of viable cells.

For assay [4], the target named is T1, Mitogen-activated protein kinase; ERK1/ERK2 (Homo sapiens). As to the kind of experiment: Inhibition of ERK1/2 phosphorylation in human HeLa cells after 3 hrs by Western blotting analysis. Type of assay: cell-based. An outline of the steps:
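HeLa cells exposed to compound at indicated concentrations (2.5 to 40 μM range) for 3 h, with PD98059 as positive control. Lysate protein (20 μg) was run on SDS-PAGE and Western blotted for phospho-ERK1/2. Blots were quantified by densitometry (n = 3, ANOVA).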

T1 sequence (P27361 whole entry, looked up): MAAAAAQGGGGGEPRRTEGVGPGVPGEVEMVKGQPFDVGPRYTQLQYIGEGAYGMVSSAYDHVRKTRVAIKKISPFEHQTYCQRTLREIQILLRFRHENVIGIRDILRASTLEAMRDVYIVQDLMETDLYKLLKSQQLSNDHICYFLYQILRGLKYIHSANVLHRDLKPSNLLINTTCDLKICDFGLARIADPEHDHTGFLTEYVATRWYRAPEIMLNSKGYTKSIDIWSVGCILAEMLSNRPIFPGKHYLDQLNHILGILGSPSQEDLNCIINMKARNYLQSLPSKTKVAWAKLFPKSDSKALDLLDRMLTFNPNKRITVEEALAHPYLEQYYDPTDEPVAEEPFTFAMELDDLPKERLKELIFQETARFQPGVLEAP
T1 sequence (P28482 whole entry, looked up): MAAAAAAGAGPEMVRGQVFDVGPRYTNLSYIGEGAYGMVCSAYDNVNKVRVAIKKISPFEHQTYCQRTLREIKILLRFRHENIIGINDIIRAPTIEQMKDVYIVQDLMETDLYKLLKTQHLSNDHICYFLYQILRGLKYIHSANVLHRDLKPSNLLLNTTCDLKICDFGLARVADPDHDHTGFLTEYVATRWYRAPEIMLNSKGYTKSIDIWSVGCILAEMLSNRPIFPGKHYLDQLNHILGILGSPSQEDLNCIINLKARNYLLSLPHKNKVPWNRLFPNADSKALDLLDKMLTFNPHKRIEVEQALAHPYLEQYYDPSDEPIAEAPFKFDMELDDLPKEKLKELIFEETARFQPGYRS

As for `C=C(C)[C@H]1CCC(=C)[C@@H](O)CCC2=C[C@H]1OC2=O`, the inhibition entry in assay [1] is “Active”. The inhibition result in assay [2] and in assay [3] was “inactive” each time.
`C/C1=C\CC/C(C=O)=C\[C@H]2[C@@H](C[C@H]1O)C2(C)C`: in assay [1], the inhibition entry was “Active”. The inhibition entry in assay [2] and in assay [3] was “inactive” in each case.
For `C/C1=C\CCC2=CC(O)(C/C(C)=C/CC1)OC2=O` (racemic), in assay [1], the inhibition entry is “Active”. Also, the inhibition entry in assay [2] and in assay [3] was “inactive” each time. The outcome in the assay on HeLa was inactive.
On to `C/C1=C\CC/C(C=O)=C\[C@@H]2[C@@H](CC1)C2(C)C`, for which the inhibition result in assay [1] is “Active”. Further, the inhibition result in assay [2] and in assay [3] was “inactive” each time.
For the molecule `C=C(C)[C@H]1CC[C@]2(C)[C@@H]([N+](=O)[O-])CC[C@@]23C(=O)O[C@@H]1[C@@H]3O`, the inhibition result in assay [1] is “Active”. Moreover, the inhibition result in assay [2] and in assay [3] was “inactive” throughout.
`COc1cccc(-c2cc(=O)c3ccccc3o2)c1N`: in assay [1], the inhibition result was “Active”.
For `C/C1=C\CC/C(C=O)=C\[C@@H]2[C@@H](CC1)[C@]2(C)CO`, the result in the assay on HeLa was Active.
The same measure, in the same setting: with `CC(=O)O[C@H]1/C=C(\C=O)CC/C=C(\C)CC/C=C(\C)C1` the entry was “Active”.
Turning to `CC(=O)OC[C@]1(C)[C@@H]2/C=C(/C=O)CC/C=C(\C)CC[C@H]21`, in assay [1], the inhibition entry was “Active”. The inhibition result in assay [2] and in assay [3] was “inactive” each time.
Regarding `C=C(C)[C@H]1CC/C(C)=C/CCC2=C[C@H]1OC2=O`, the inhibition entry in assay [1] was “Active”. The inhibition entry in assay [2] and in assay [3] was “inactive” throughout.
On to `CC1(C)[C@@H]2CC[C@@]3(C)O[C@@H]3CC/C(C=O)=C\[C@@H]21`, for which the inhibition result in assay [1] is “Active”. In addition, the inhibition entry in assay [2] and in assay [3] was “inactive” each time.
Take `COC(=O)[C@]1(C)[C@@H]2/C=C(/C=O)CC/C=C(\C)CC[C@H]21`: the result in the assay with HeLa was Active.
Take `C[C@@H]1CC(=O)C=C2CC[C@@H]3[C@@H](C3(C)C)[C@]21C`: in assay [4], the inhibition result is “Dose-dependent effect”. The inhibition result in assay [2] and in assay [3] was “inactive” throughout.
Turning to `C/C1=C\CCC2=C[C@H](C/C(C)=C/CC1)OC2=O`, the inhibition entry in assay [4] is “Dose-dependent effect”. The inhibition result in assay [2] and in assay [3] was “inactive” in each case.
For the molecule `C=C(C)[C@H]1C/C=C(\C)[C@@H](O)CCC2=C[C@H]1OC2=O`, the outcome in the assay on HeLa was Active.
